These results are taken from ChEMBL document CHEMBL3596166, “Bisabolane-Type Sesquiterpenoids from the Whole Plant of Parasenecio rubescens” (J Nat Prod, 2015).

Test [1] has as its system MCF7. Description: Cytotoxicity against human MCF7 cells assessed as inhibition of cell viability after 24 hrs by MTT assay. Format: functional, cell-based. The settings on record: MCF7, 24 h.
Test [2] deals with B16. The experiment in a line: Cytotoxicity against mouse B16 cells assessed as inhibition of cell viability after 24 hrs by MTT assay. The settings on record: B16, 24 h. The test is classed as functional, cell-based. In general terms: Formazan colour is commonly taken as a measure of viable cells.
Test [3] relates to HepG2. The experiment in a line: Cytotoxicity against human HepG2 cells assessed as inhibition of cell viability after 24 hrs by MTT assay. The test is classed as functional, cell-based. The note with it: HepG2, 24 h.
The test system of test [4] is Escherichia coli. The experiment in a line: Antibacterial activity against Escherichia coli assessed as growth inhibition at 200 ug/ml after 24 hrs by paper disk diffusion method. Format: functional. The settings on record: read-out: DIZ. In outline: (§1)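 Paper disk diffusion. About 0.1 mL of sample at 200 μg/mL applied to a 6 mm paper disk, air-dried, then placed on the inoculated culture dish and incubated 24 h at 37 °C. Read-out is inhibitory zone diameter (IZD). Penicillin G disks served as control for S. aureus and streptomycin disks for E. coli. Run in duplicate.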
(In general: A growth-free zone around the sample is the usual read-out of agar diffusion tests.)

Test [5] relates to Staphylococcus aureus. Description: Antibacterial activity against Staphylococcus aureus assessed as growth inhibition at 200 ug/ml after 24 hrs by paper disk diffusion method. The note with it: read-out: DIZ. The test is classed as functional. In outline:
as §1

Each structure is given as a SMILES string.

Usually IC50 stands for the concentration that inhibits the measured activity by half. Take `C=C(C(CC(O)C(C)(C)OC)OC(=O)/C(C)=C\C)[C@H]1[C@H](OC(=O)/C(C)=C\C)[C@H]2O[C@@]2(C)[C@@H](OC(=O)/C(C)=C\C)[C@H]1OC(C)=O` (some centres not stated): the IC50 worked out at 56.2 µM in test [1], 49.6 µM in test [2] and 96.6 µM in test [3].
In the case of `C=C(C(CC(O)C(C)(C)O)OC(=O)/C(C)=C\C)[C@H]1[C@H](OC(=O)/C(C)=C\C)[C@H]2O[C@@]2(C)[C@@H](OC(=O)/C(C)=C\C)[C@H]1OC(C)=O` (some centres not stated), the figures for the IC50 in test [1], in test [2] and in test [3] were 79.4 µM, 42.5 µM and 40.8 µM, respectively.
In the case of `COc1cccc2c1C(=O)c1c(O)c3c(c(O)c1C2=O)C[C@@](O)(C(=O)CO)C[C@@H]3O[C@H]1C[C@H](N)[C@H](O)[C@H](C)O1` [DOXORUBICIN], the 50% inhibitory concentration (IC50) turned out to be 17.7 µM in test [2] and 23.2 µM in test [3].
Take `CN[C@@H]1[C@H](O[C@H]2[C@H](O[C@H]3[C@H](O)[C@@H](O)[C@H](N=C(N)N)[C@@H](O)[C@@H]3N=C(N)N)O[C@@H](C)[C@]2(O)C=O)O[C@@H](CO)[C@H](O)[C@H]1O` [STREPTOMYCIN]: the zone of inhibition at 200 µg/mL in test [4] is 18 mm.
`C=C(C1CC(O)C(C)(C)O1)[C@H]1[C@H](OC(=O)/C(C)=C\C)[C@H]2O[C@@]2(C)[C@@H](OC(C)=O)[C@H]1OC(C)=O` (some centres not stated): the zone of inhibition at 200 µg/mL in test [5] and in test [4] was 8 mm throughout.
Regarding `CC1(C)S[C@@H]2[C@H](NC(=O)Cc3ccccc3)C(=O)N2[C@H]1C(=O)O` [PENICILLIN G], the zone of inhibition at 200 µg/mL in test [5] was found to be 25 mm.
As to `C=C(C)C(O)CC(OC(=O)/C(C)=C\C)C(=C)[C@H]1[C@H](O)[C@H](OC(=O)/C(C)=C\C)[C@@](C)(O)[C@H](O)[C@@H]1OC(=O)/C=C(\C)CC` (some centres not stated), the IC50 in test [1] worked out at 78.9 µM; in test [2], 39.7 µM; in test [3], 71.5 µM. The figures for the zone of inhibition at 200 µg/mL in test [5] and in test [4] were 9 mm and 8 mm, respectively.
